The source of these data is ChEMBL document CHEMBL4411326 (J Med Chem, 2019).

For one assay, the species on record is Rattus norvegicus. The assay is described as follows: Selectivity ratio of Ki for alpha7* nAChR in rat brain P2 membranes to Ki for alpha4beta2* nAChR in Wistar rat cerebral cortex membranes. Type of assay: cell membranes.
Assay [1] concerns the target Neuronal acetylcholine receptor subunit alpha-7 (Rattus norvegicus) (UniProt Q05941). The experiment in a line: Displacement of [3H]-methyllycaconitine from alpha7* nAChR in rat brain P2 membranes at 1 uM after 2.5 hrs by liquid scintillation spectrometry relative to control. Type of assay: cell membranes. The gist of the method: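 [3H]-Methyllycaconitine binding on rat brain minus cortex, striatum and cerebellum […]. Percent inhibition measured at 1 μM compound. Four independent experiments in duplicate.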
A general note: Loss of bound radioactivity is the signal in a displacement assay; it reports binding, not function.

Assay [2] concerns the target T1, Neuronal acetylcholine receptor subunit alpha-7 (Rattus norvegicus, UniProt Q05941). The experiment in a line: Displacement of [3H]-methyllycaconitine from alpha7* nAChR in rat brain P2 membranes after 2.5 hrs by liquid scintillation spectrometry. Type of assay: cell membranes.
The nature of assay [3]: Displacement of [3H]-cytisine from alpha4beta2* nAChR in Wistar rat cerebral cortex membranes after 75 mins. Type of assay: cell membranes.
Assay [4] can be described thus: (§1) Agonist activity at nAChR in human SH-SY5Y cells assessed as increase in intracellular Ca2+ levels measured every 2 secs for 3 mins by Fluo4AM-fluorescent dye based assay. The format is cell-based. To be noted: 0.05 h. The gist of the method:
(§2)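 SH-SY5Y cells (native nAChRs) in DMEM/F12 with 10% FBS were plated at 5000-10000 cells/well and grown 48-72 h. Cells were loaded with Fluo-4 AM (1.824 μM) and probenecid (1.25 mM). Compound was added just before reading; fluorescence at ex/em 485/535 nm. Mean ± SEM of three independent experiments, each with 5-6 measurements.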

Assay [5] deals with Neuronal acetylcholine receptor subunit alpha-7 (Homo sapiens, UniProt P36544). The experiment in a line: Agonist activity at human alpha7 nAChR expressed in mouse Neuro2a cells co-expressing chaperone NACHO assessed as increase in intracellular Ca2+ levels in presence of PNU120596 by calcium flux assay. The format is cell-based. In general terms: Calcium assays in cells follow changes in intracellular calcium, usually with a dye or a luminescent sensor.

For assay [6], the target named is T1, Neuronal acetylcholine receptor subunit alpha-7. The experiment in a line: Agonist activity at rat alpha7 nAChR expressed in Xenopus laevis oocytes after 4 to 5 days at -60 mV holding potential by […] assay. The format is cell-based. Summed up: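 Two-electrode voltage clamp on defolliculated stage V-VI Xenopus laevis oocytes (collagenase 2 mg/mL, 2 h, 21-24 °C, Ca2+-free Barth's, pH 7.6). Oocytes were injected with 9.2 ng cRNA of human α3+β2 (1:1) or rat α7 plus chaperone NACHO (2:1). Agonist applications were separated by 5 min washout in normal frog Ringer's.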
On the technique in general: Patch clamp records ionic current or voltage across a cell membrane.

For another assay, the system named is SH-SY5Y. The description is as §1. The format is cell-based. Summed up:
as §2

Each structure is given as a SMILES string. Activity calls are given as the source filed them. No cut-off for these calls is given here.

T1 sequence (Q05941 whole entry): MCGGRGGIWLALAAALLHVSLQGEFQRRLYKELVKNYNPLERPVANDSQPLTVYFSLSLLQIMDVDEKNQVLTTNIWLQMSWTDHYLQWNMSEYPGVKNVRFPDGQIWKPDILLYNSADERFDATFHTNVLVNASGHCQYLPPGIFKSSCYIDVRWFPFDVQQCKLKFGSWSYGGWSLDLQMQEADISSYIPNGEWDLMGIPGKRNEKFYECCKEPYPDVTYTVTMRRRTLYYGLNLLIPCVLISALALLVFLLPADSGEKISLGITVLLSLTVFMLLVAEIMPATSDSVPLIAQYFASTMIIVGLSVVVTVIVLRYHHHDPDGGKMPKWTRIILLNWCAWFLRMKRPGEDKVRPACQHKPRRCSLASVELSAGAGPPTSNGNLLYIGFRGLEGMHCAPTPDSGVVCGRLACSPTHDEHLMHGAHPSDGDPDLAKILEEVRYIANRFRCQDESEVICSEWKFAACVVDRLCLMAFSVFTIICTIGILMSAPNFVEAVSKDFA
Neuronal acetylcholine receptor subunit alpha-7 (Rattus norvegicus), sequence (Q05941 whole entry): as above
Neuronal acetylcholine receptor subunit alpha-7 (Homo sapiens, UniProt P36544), sequence (P36544 whole entry): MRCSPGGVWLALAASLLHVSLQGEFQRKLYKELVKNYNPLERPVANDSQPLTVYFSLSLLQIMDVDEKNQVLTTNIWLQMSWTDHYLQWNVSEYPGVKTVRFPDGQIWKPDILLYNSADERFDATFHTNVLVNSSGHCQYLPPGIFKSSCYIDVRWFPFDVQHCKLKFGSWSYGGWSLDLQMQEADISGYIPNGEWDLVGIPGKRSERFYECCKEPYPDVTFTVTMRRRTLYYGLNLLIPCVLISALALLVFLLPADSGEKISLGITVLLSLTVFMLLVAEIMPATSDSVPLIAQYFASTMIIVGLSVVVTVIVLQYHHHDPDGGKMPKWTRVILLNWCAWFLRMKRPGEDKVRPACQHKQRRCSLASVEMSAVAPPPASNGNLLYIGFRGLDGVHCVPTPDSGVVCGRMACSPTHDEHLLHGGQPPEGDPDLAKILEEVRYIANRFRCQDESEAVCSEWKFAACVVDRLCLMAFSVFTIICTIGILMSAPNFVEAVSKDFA

A word on the inhibition: it is how much of the control response was suppressed. The Ki is the equilibrium dissociation constant of an inhibitor or competing ligand from its target. A higher Ki goes with a looser hold on the target. As for `CN(C)[C@@H]1[C@@H]2CC[C@@H](C2)[C@H]1c1cccnc1`, the Ratio Ki in the assay filed under Rattus norvegicus is above 17. This molecule registered an inhibition in assay [1] of 8%. Moreover, the Ki in assay [2] is above 1000 nM; in assay [3], 59 nM.

As a reminder, the EC50 is the concentration giving half of the maximal effect. As for `CN1CCC[C@H]1c1cccnc1` [NICOTINE], the EC50 in assay [4] came out at 22500 nM. In addition, in assay [3], the Ki worked out at 2.31 nM.

The molecule `N[C@@H]1[C@H]2CC[C@H](C2)[C@H]1c1cccnc1` came in with an inhibition in assay [1] of 30%. The Ki is above 1000 nM in assay [2] and 166 nM in assay [3].

`N[C@@H]1[C@@H]2CC[C@@H](C2)[C@H]1c1cccnc1`: the EC50 amounted to 48 nM in assay [5], 5980 nM in assay [6] and 1920 nM in assay [4]. For the same molecule, the inhibition constant Ki in assay [2] was found to be 46 nM; in assay [3], 2.11 nM.

Consider `N[C@@H]1[C@@H]2CC[C@@H](C2)[C@H]1c1ccc(Cl)nc1`, for which the half-maximal effective concentration (EC50) in assay [5] worked out at 24 nM; in assay [6], 2710 nM; in assay [4] it was 220 nM. The results for the Ki in assay [2] and in assay [3] were 10.5 nM and 1.31 nM, respectively.

Consider `CN(C)[C@@H]1[C@@H]2CC[C@@H](C2)[C@H]1c1ccc(Cl)nc1`, for which the concentration for a half-maximal effect (EC50) in assay [5] was 6450 nM; in assay [6], above 10000 nM. Moreover, in assay [1], the inhibition turned out to be 33%. In addition, the values for the inhibition constant (Ki) in assay [2] and in assay [3] were above 1000 nM and 43 nM, respectively. Further, the outcome with SH-SY5Y was inactive.

Turning to `CN[C@@H]1[C@@H]2CC[C@@H](C2)[C@H]1c1ccc(Cl)nc1`, the Ratio Ki in the assay listed under Rattus norvegicus stood at 37. The Ki turned out to be 116 nM in assay [2] and 3.12 nM in assay [3].

In turn, `CN(C)[C@@H]1[C@H]2CC[C@H](C2)[C@H]1c1ccc(Cl)nc1` yielded an inhibition in assay [1] of 18%. The figures for the Ki in assay [2] and in assay [3] were above 1000 nM and 294 nM, respectively.

Turning to `N[C@@H]1[C@H]2CC[C@H](C2)[C@H]1c1ccc(Cl)nc1`, the Ki is 227 nM in assay [2] and 28 nM in assay [3].

With `CN[C@@H]1[C@H]2CC[C@H](C2)[C@H]1c1cccnc1`, the inhibition in assay [1] was 15%. Moreover, the inhibition constant Ki in assay [2] was above 1000 nM; in assay [3], 206 nM.

`CN[C@@H]1[C@@H]2CC[C@@H](C2)[C@H]1c1cccnc1`: the EC50 is 2290 nM in assay [5] and above 10000 nM in assay [6]. Also, the Ki in assay [2] was determined as 352 nM; in assay [3], 10.2 nM. Also, the result with SH-SY5Y was inactive.

Take `CN(C)[C@@H]1[C@H]2CC[C@H](C2)[C@H]1c1cccnc1`: the Ratio Ki in the assay filed under Rattus norvegicus is above 2. Besides, the inhibition in assay [1] came to 6%. Moreover, the results for the inhibition constant (Ki) in assay [2] and in assay [3] were above 1000 nM and 554 nM, respectively.
